# ChEMBL document CHEMBL4043193, “Cytotoxic effect of sanguiin H-6 on MCF-7 and MDA-MB-231 human breast carcinoma cells” (2017)
# Active and inactive are the calls of the source. No cut-off for these calls is given here.
# Legend:
# MCF7 [1] = test: Induction of apoptosis in human MCF7 ER-positive cells at 100 uM after 24 hrs by Annexin-V/propidium iodide staining-based cytometry relative to control; assay type: functional
# Method in brief: (§1)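 Cells exposed 24 h (MCF-7 at 50 or 100; MDA-MB-231 at 25 or 50), then stained with Alexa Fluor 488 annexin V conjugate for externalized phosphatidylserine and examined by fluorescence imaging. The read-out is the percentage of annexin-V-positive cells in a total cell count.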
# MDA-MB-231 [2] = test: Induction of apoptosis in human MDA-MB-231 ER-negative cells at 50 uM after 24 hrs by Annexin-V/propidium iodide staining-based cytometry relative to control; assay type: functional; method in brief: as §1
# MDA-MB-231 [3] = test: Induction of apoptosis in human MDA-MB-231 ER-negative cells assessed as increase in cleaved caspase-8 levels at 25 to 50 uM after 24 hrs by Western blot analysis; assay type: functional, cell-based
# Method in brief: (§2)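 Western blot of whole cells after 24 h exposure (MCF-7 at 50 or 100; MDA-MB-231 at 25 or 50). Probed for cleavage of caspase-8, -9, -3 and PARP, and for Bax and Bcl-2 expression. The Bax:Bcl-2 ratio is derived from the same blots.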
# MDA-MB-231 [4] = test: Cytotoxicity against human MDA-MB-231 ER-negative cells assessed as cell viability at 100 uM after 24 hrs by EZ-Cytox assay relative to control; assay type: functional; conditions: MDA-MB-231, 24 h, read-out: Activity
# MCF7 [5] = test: Induction of apoptosis in human MCF7 ER-positive cells assessed as increase in cleaved caspase-3 levels at 50 to 100 uM after 24 hrs by Western blot analysis; assay type: functional, cell-based; method in brief: as §2
# MCF7 [6] = test: Induction of apoptosis in human MCF7 ER-positive cells assessed as increase in cleaved caspase-8 levels at 50 to 100 uM after 24 hrs by Western blot analysis; assay type: functional, cell-based; method in brief: as §2
# MCF7 [7] = test: Induction of apoptosis in human MCF7 ER-positive cells assessed as increase in Bax to Bcl-2 ratio at 50 to 100 uM after 24 hrs by Western blot analysis
# MCF7 [8] = test: Induction of apoptosis in human MCF7 ER-positive cells assessed as increase in Bax expression levels at 50 to 100 uM after 24 hrs by Western blot analysis; assay type: functional, cell-based; method in brief: as §2
# MDA-MB-231 [9] = test: Cytotoxicity against human MDA-MB-231 ER-negative cells assessed as decrease in cell viability at 5 to 100 uM after 24 hrs by EZ-Cytox assay; assay type: functional, cell-based
# MDA-MB-231 [10] = test: Cytotoxicity against human MDA-MB-231 ER-negative cells assessed as decrease in cell viability after 24 hrs by EZ-Cytox assay; assay type: functional, cell-based
# MDA-MB-231 [11] = test: Induction of apoptosis in human MDA-MB-231 ER-negative cells assessed as increase in cleaved caspase-9 levels at 25 to 50 uM after 24 hrs by Western blot analysis; assay type: functional, cell-based; method in brief: as §2
# MCF7 [12] = test: Cytotoxicity against human MCF7 ER-positive cells assessed as cell viability at 100 uM after 24 hrs by EZ-Cytox assay relative to control; assay type: functional; conditions: MCF7, 24 h, read-out: Activity
# MDA-MB-231 [13] = test: Induction of apoptosis in human MDA-MB-231 ER-negative cells assessed as increase in cleaved caspase-3 levels at 25 to 50 uM after 24 hrs by Western blot analysis; assay type: functional, cell-based; method in brief: as §2
# MCF7 [14] = test: Induction of apoptosis in human MCF7 ER-positive cells assessed as increase in PARP levels at 50 to 100 uM after 24 hrs by Western blot analysis; assay type: functional, cell-based; method in brief: as §2
# MDA-MB-231 [15] = test: Induction of apoptosis in human MDA-MB-231 ER-negative cells assessed as decrease in Bcl-2 expression levels at 25 to 50 uM after 24 hrs by Western blot analysis; assay type: functional, cell-based; method in brief: as §2
# MDA-MB-231 [16] = test: Induction of apoptosis in human MDA-MB-231 ER-negative cells assessed as increase in PARP levels at 25 to 50 uM after 24 hrs by Western blot analysis; assay type: functional, cell-based; method in brief: as §2
# MCF7 [17] = test: Cytotoxicity against human MCF7 ER-positive cells assessed as decrease in cell viability at 5 to 100 uM after 24 hrs by EZ-Cytox assay; assay type: functional, cell-based
# MDA-MB-231 [18] = test: Induction of apoptosis in human MDA-MB-231 ER-negative cells assessed as increase in Bax to Bcl-2 ratio at 25 to 50 uM after 24 hrs by Western blot analysis
# MCF7 [19] = test: Cytotoxicity against human MCF7 ER-positive cells assessed as decrease in cell viability after 24 hrs by EZ-Cytox assay; assay type: functional, cell-based
compound,measurement,setting,value
O=C(O[C@@H]1O[C@@H]2COC(=O)c3cc(O)c(O)c(O)c3-c3c(cc(O)c(O)c3O)C(=O)O[C@H]2[C@@H]2OC(=O)c3cc(O)c(O)c(O)c3-c3c(cc(O)c(O)c3O)C(=O)O[C@@H]12)c1cc(O)c(O)c(Oc2c(O)c(O)c(O)c3c2C(=O)O[C@H]2[C@@H]4OC(=O)c5cc(O)c(O)c(O)c5-c5c(cc(O)c(O)c5O)C(=O)O[C@H]4[C@@H](OC(=O)c4cc(O)c(O)c(O)c4)O[C@@H]2COC(=O)c2cc(O)c(O)c(O)c2-3)c1,Activity,MCF7 [1],33.7%
same,Activity,MDA-MB-231 [2],40.7%
same,Activity,MDA-MB-231 [3],Active
same,viability at 100 µM,MDA-MB-231 [4],63%
same,Activity,MCF7 [5],Active
same,Activity,MCF7 [6],Active
same,Bax/Bcl-2 ratio,MCF7 [7],Active
same,Activity,MCF7 [8],Active
same,Activity,MDA-MB-231 [9],Active
same,Activity,MDA-MB-231 [10],Dose-dependent effect
same,Activity,MDA-MB-231 [11],Active
same,viability at 100 µM,MCF7 [12],69%
same,Activity,MDA-MB-231 [13],Active
same,Activity,MCF7 [14],Active
same,Activity,MDA-MB-231 [15],Active
same,Activity,MDA-MB-231 [16],Active
same,Activity,MCF7 [17],Active
same,Bax/Bcl-2 ratio,MDA-MB-231 [18],Active
same,Activity,MCF7 [19],Dose-dependent effect
